Test results taken from ChEMBL document CHEMBL1158529, “Synthesis and biological evaluation of novel C5 halogen-functionalized S-DABO as potent HIV-1 non-nucleoside reverse transcriptase inhibitors” (Bioorg Med Chem, 2010).
Calls of active or inactive are those of the source. The calls are words filed in the database; no cut-off is given here.

Legend:
[1] = biological target: Human immunodeficiency virus type 1 reverse transcriptase (Human immunodeficiency virus 1, UniProt Q72547); experiment: Inhibition of HIV1 reverse transcriptase by ELISA
Procedure, shortened: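 HIV-1 reverse transcriptase activity measured with a poly(rA)/oligo(dT)15 homopolymer template and read by HIV antigen-detection ELISA.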

[2] = biological target: Human immunodeficiency virus type 1 reverse transcriptase (Human immunodeficiency virus 1) (UniProt Q72547); experiment: Inhibition of HIV1 reverse transcriptase up to 100 uM by ELISA
Procedure, shortened: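 RT assay on a poly(rA)/oligo(dT)15 homopolymer template with HIV antigen-detection ELISA read-out. Compounds were tested for loss of RT activity at concentrations up to 100 µM. Values are means of three separate experiments, with triplicate variation under 15%.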

[3] = biological target: Human immunodeficiency virus type 1 reverse transcriptase (Human immunodeficiency virus 1) (UniProt Q72547); experiment: Ratio of compound IC50 to 5a3 IC50 for HIV1 reverse transcriptase
[4] = biological target: Human immunodeficiency virus type 1 reverse transcriptase (Human immunodeficiency virus 1) (UniProt Q72547); experiment: Ratio of nevirapine IC50 to compound IC50 for HIV1 reverse transcriptase

Row | SMILES | IC50 [1] [µM] | also measured
1 | Cc1cccc(CSc2nc(Cc3ccccc3)cc(=O)[nH]2)c1 | 91.1 | 
2 | O=c1[nH]c(SCc2ccccc2)nc(Cc2ccccc2)c1I | 10.1 | 
3 | C=CCSc1nc(Cc2ccccc2)cc(=O)[nH]1 | > 100 | 
4 | O=c1cc(Cc2ccccc2)nc(SCc2ccccc2)[nH]1 |  | inhibition [2]: inactive
5 | CCOCSc1nc(Cc2ccccc2)cc(=O)[nH]1 | > 100 | 
6 | O=c1cc(Cc2ccccc2)nc(SCOCc2ccccc2)[nH]1 | 12.1 | 
7 | Cc1c(Cc2ccccc2)nc(SCc2ccc3ccccc3c2)[nH]c1=O |  | inhibition [2]: inactive
8 | Cc1ccccc1CSc1nc(Cc2ccccc2)c(C)c(=O)[nH]1 | > 100 | 
9 | CC(C)(C)c1ccc(CSc2nc(Cc3ccccc3)c(I)c(=O)[nH]2)cc1 | 5.62 | 
10 | COc1cccc(CSc2nc(Cc3ccccc3)c(C)c(=O)[nH]2)c1 | 48.7 | 
11 | Cc1c(Cc2ccccc2)nc(SCc2ccccc2)[nH]c1=O |  | inhibition [2]: inactive
12 | Cc1c(Cc2ccccc2)nc(SCCCc2ccccc2)[nH]c1=O | 2.93 | 
13 | Cc1c(Cc2ccccc2)nc(SC(C)c2ccccc2)[nH]c1=O (centres undefined) | > 100 | 
14 | Cc1c(Cc2ccccc2)nc(SCOCc2ccccc2)[nH]c1=O | 19 | 
15 | CC(Sc1nc(Cc2ccccc2)cc(=O)[nH]1)c1ccccc1 (centres undefined) | > 100 | 
16 | COc1cccc(CSc2nc(Cc3ccccc3)cc(=O)[nH]2)c1 | 90.8 | 
17 | Cc1c(Cc2ccccc2)nc(SCCc2ccccc2)[nH]c1=O | 59.6 | 
18 | O=c1cc(Cc2ccccc2)nc(SCCc2ccccc2)[nH]1 | 17.4 | 
19 | Cc1cccc(CSc2nc(Cc3ccccc3)c(Br)c(=O)[nH]2)c1 | 26.7 | 

Row | SMILES | IC50 [1] [µM] | also measured
20 | O=c1[nH]c(SCCc2ccccc2)nc(Cc2ccccc2)c1I | 2.4 | 
21 | O=c1cc(Cc2ccccc2)nc(SCCCc2ccccc2)[nH]1 | 8.17 | Ratio IC50 [3]: 45
22 | O=c1[nH]c(SCc2ccc3ccccc3c2)nc(Cc2ccccc2)c1I | 2.04 | 
23 | Cc1c(Cc2ccccc2)nc(SCc2ccc(C(C)(C)C)cc2)[nH]c1=O |  | inhibition [2]: inactive
24 | O=c1[nH]c(SCc2ccc3ccccc3c2)nc(Cc2ccccc2)c1Br | 12.3 | 
25 | O=c1[nH]c(SCCc2ccccc2)nc(Cc2ccccc2)c1Br | 13.9 | 
26 | CCOCn1c(Cc2ccccc2)c(C(C)C)c(=O)[nH]c1=O [EMIVIRINE] | 0.15 | 
27 | CCOCSc1nc(Cc2ccccc2)c(C)c(=O)[nH]1 | 51.7 | 
28 | O=c1[nH]c(SCCCc2ccccc2)nc(Cc2ccccc2)c1I | 0.18 | Ratio IC50 [4]: 23
29 | COc1cccc(CSc2nc(Cc3ccccc3)c(I)c(=O)[nH]2)c1 | 8.29 | 
30 | Cc1ccccc1CSc1nc(Cc2ccccc2)c(Br)c(=O)[nH]1 | 24.9 | 
31 | Cc1ccccc1CSc1nc(Cc2ccccc2)c(I)c(=O)[nH]1 | 4.16 | 
32 | Cc1cccc(CSc2nc(Cc3ccccc3)c(C)c(=O)[nH]2)c1 |  | inhibition [2]: inactive
33 | O=c1cc(Cc2ccccc2)nc(SCc2ccc3ccccc3c2)[nH]1 |  | inhibition [2]: inactive
34 | C=CCSc1nc(Cc2ccccc2)c(C)c(=O)[nH]1 |  | inhibition [2]: inactive
35 | Cc1ccccc1CSc1nc(Cc2ccccc2)cc(=O)[nH]1 | 47.7 | 
36 | Cc1cccc(CSc2nc(Cc3ccccc3)c(I)c(=O)[nH]2)c1 | 3.03 | 
37 | CC(C)(C)c1ccc(CSc2nc(Cc3ccccc3)cc(=O)[nH]2)cc1 |  | inhibition [2]: inactive
